Source: PubChem BioAssay (several laboratories)
Most compounds without a hit are left out; they make up all but 5.5% or so of the library.
KCC2 mod – modulators of human KCC2 chloride dependent transport | KCC2 cells, thallium flux FluoZin-2 fluorescence | Q9H2X9 | B-score of Tl+ flux slope (higher = more flux/activation; lower = inhibition) at 10 µM | AID 1456 | 190,000 tested, 2.2% active;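 active = thallium flux slope and its plate-corrected score both differing from the plate sample mean at a set confidence after two filtering rounds, in either direction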;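 also: slope of fluorescence scaled to starting intensity during 10 to 20 s after thallium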
Target sequence (Q9H2X9 whole entry, looked up): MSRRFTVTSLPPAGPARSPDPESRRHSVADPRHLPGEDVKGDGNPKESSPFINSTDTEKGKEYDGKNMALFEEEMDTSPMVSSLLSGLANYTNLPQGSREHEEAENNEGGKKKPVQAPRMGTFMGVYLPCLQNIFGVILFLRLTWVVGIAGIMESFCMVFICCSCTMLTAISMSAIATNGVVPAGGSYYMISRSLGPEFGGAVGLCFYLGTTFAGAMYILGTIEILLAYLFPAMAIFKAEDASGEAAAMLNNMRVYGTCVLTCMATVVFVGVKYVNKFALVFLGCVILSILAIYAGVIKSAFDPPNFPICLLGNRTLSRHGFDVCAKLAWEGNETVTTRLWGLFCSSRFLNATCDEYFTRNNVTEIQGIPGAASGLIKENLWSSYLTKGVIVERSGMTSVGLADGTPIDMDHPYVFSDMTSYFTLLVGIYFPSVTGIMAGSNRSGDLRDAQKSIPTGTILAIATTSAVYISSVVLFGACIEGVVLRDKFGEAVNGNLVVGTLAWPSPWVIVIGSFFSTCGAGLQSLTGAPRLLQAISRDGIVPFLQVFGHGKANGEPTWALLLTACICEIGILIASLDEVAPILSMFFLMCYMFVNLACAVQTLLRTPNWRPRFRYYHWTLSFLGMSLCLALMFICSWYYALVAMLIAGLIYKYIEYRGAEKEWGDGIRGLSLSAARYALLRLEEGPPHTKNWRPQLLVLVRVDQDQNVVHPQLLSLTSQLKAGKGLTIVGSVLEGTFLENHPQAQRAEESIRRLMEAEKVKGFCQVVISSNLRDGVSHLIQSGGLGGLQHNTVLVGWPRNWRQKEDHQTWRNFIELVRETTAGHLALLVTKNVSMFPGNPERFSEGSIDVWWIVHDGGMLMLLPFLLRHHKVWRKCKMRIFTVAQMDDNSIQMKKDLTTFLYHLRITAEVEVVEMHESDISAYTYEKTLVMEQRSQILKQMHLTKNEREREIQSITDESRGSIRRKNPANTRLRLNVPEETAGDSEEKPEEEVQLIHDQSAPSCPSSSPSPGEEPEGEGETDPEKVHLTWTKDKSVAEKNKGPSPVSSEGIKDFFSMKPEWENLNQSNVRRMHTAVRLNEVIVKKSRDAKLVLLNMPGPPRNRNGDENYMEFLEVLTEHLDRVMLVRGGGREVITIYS
WT yeast gro inh – growth inhibition of WT yeast, mitochondrial fusion screen; mitochondrial fusion phenotypic screen, WT strain; inhibition, % at 10 µM; 190,000 tested, 2.1% active; in the data active = inhibition above about 58%; tested in S. cerevisiae
Yeast growth inh – chemicals that inhibit yeast BB579 growth in restrictive medium (lifespan-shortening candidates). S. cerevisiae BB579 growth, OD615, 48 h. inhibition, % at 10 µM. 140,000 tested, 0.51% active;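 active = inhibition above a set limit, 3 SD over the mean compound inhibition, cut at about 44% in these data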
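Test system: S. cerevisiae DeaD strain BB579 yeast; Medium: restrictive CSMM-D medium; Compound: one dose, 10 µM compound with 0.25% DMSO; Incubation: 4 h cell preincubation, 48 h compound exposure, 30 °C humidified; Signal: OD at 615 nm; Benchmarks: amphotericin B at 10 µg/mL as positive control.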
RAM inhibit – inhibitors of the yeast RAM network. S. cerevisiae dse1pr::URA3 reporter, 5-FOA growth OD615, 2 d; analog-sensitive cbk1-as2 kinase mutant strain. inhibition, % at 50 µM. 190,000 tested, 1.8% active. AID 868;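 active = inhibition above a set limit, 3 SD over mean compound inhibition, cut at about 8.4% in these data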;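 also: 0% = DMSO-only wells with no growth and 100% = 10 µM 1-NA-PP1 full growth; inhibition rescues growth on 5-FOA so higher OD means more RAM inhibition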
Yeast lifespan up – extends the lifespan of yeast; S. cerevisiae growth with nicotinamide, OD615; deaD strain in restrictive glucose medium; inhibition of the nicotinamide effect, % at 10 µM; 130,000 tested, 0.68% active;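 active = inhibition above a set limit, placed 3 SD over the median of all compounds, cut at about 26% in these data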;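 also: 0% = nicotinamide-treated wells and 100% = cells grown without nicotinamide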
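Test system – modified budding yeast, DeaD strain · Compound – single dose 10 µM compound, 0.25% DMSO · Times – culture preincubation 4 h, compound exposure 48 h, both 30 °C · Detection – optical density (absorbance) at 615 nm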
The depositor's hits bear a star; / = no result shown.

SMILES	KCC2 mod	WT yeast gro inh	Yeast growth inh	RAM inhibit	Yeast lifespan up
O=C(O)c1cnc(-c2ccccc2)nc1Sc1ccc(Cl)cc1	/	15.2	-12.7	8.6*	-7.5
CCOC(=O)c1sc2ncn(/N=C/c3ccc(O)c(OC)c3)c(=O)c2c1C	0.907	6.8	/	1.0	/
COc1cccc(NC(=O)C(=S)NC2CCCCC2)c1	-0.214	58.8*	/	2.3	/
Cc1ccccc1N=C(NOCc1ccccc1)c1nonc1N	-0.204	32.2	-32.1	2.0	10.7
CCN(CC)C(=O)/C=C/c1ccc(OC)c(S(=O)(=O)N2CCCCC2)c1	/	-5.2	/	1.0	/
NS(=O)(=O)c1ccc(CCNC(=O)/C=C/c2ccccc2[N+](=O)[O-])cc1	0.52	1.8	/	4.5	/
CCc1cccc(CC)c1NC(=O)C1SC(=Nc2ccccc2C)C(c2nc3ccccc3s2)=C1N (configuration not stated)	0.0135	35.6	-75.4	8.8*	-0.6
OCCC1CN(Cc2nc3c(s2)CCCC3)CCN1Cc1ccccc1 (configuration not stated)	-0.294	/	/	/	/
COc1ccc([C@@H]2[C@H]3C(=O)N(c4cccc(C(F)(F)F)c4)C(=O)[C@H]3ON2C)cc1	0.159	-16.8	-23.8	2.1	-6.5
Cc1ccc(NC(=O)c2cc(N3C(=O)C=CC3=O)ccc2N2CCOCC2)cc1Cl	-0.262	65.8*	-31.5	-1.7	-0.9
CC1CCCC(C)N1C(=O)c1cc(-c2ccc(Cl)c(Cl)c2)on1 (configuration not stated)	1.8	3.2	-40.2	10.6*	-4.7
CC1(C)C2CC=C(/C=N/NC(=S)NCCc3ccccc3)C1C2 (configuration not stated)	-0.541	66.2*	/	7.0	/
N#Cc1ccc(NC(=O)Nc2ccc(Cl)cc2)cc1	-1	63.1*	-35.4	2.5	-16.0
Cc1cc(S(=O)(=O)Nc2ccc3ccccc3c2)c(C)s1	/	32.1	22.7	9.2*	-7.1
O=C(Nc1ncccc1O)c1cccc(S(=O)(=O)N2CCc3ccccc32)c1	0.882	69.2*	-7.8	0.9	-4.7
CN1C(=O)C(C(=O)Nc2ccccc2F)c2ccccc21 (configuration not stated)	3.61	-13.3	-13.8	0.3	44.5*
Cc1nn(CCC#N)c2nc(-c3ccccc3)cc(C(F)(F)F)c12	0.809	-18.8	-32.6	3.0	-3.9
O=C(c1ccco1)N1CCN(c2nnc(-c3ccccc3)c3ccccc23)CC1	-1.75	-7.5	-23.7	-0.6	-5.0
O=C(Nc1ccc(N2CCN(C(=O)c3ccco3)CC2)cc1)c1cccnc1Cl	0	-12.2	/	-0.5	/
CCCn1c(SCC(=O)Nc2ccc(OC)cc2)nnc1-c1ccncc1	0.0855	1.7	-33.3	0.7	-16.9
COc1ccc(N2CCN(c3oc(COc4ccccc4)nc3C#N)CC2)cc1	-0.688	8.0	-21.5	10.3*	-3.5
CC(=O)N(Cc1ccco1)c1nc(C(=O)Nc2ccc(Cl)cc2)c(C)s1	2	42.3	-68.1	4.9	-4.4
CCN(CC)S(=O)(=O)c1ccc(OC)c(NC(=O)Cn2cnc3c2c(=O)n(C)c(=O)n3C)c1	0.336	-9.2	/	1.2	/
CCCCOC(=O)C(C)Sc1n[nH]c(=O)[nH]c1=O (configuration not stated)	-1.12	2.7	/	1.0	/
Cc1cc([N+](=O)[O-])nn1Cc1ccc(C(=O)N/N=C/c2ccc(N(C)C)cc2)cc1	1.43	/	/	/	/
SMILES	KCC2 mod	WT yeast gro inh	Yeast growth inh	RAM inhibit	Yeast lifespan up
CCCCCCc1ccc(-c2ncc(N)cn2)cc1	-0.553	7.2	97.5*	1.4	-31.5
CCOc1ccc(N=Nc2cc(C(C)C)ccc2O)cc1	-0.0161	13.9	-47.8	10.1*	-4.0
S=c1[nH]nc(COc2ccccc2)n1/N=C/c1cccs1	2.45	19.0	-12.8	-1.1	-1.2
CCCCS(=O)(=O)/C=C\C1C2C=CC(C2)C1S(=O)(=O)CCCC (configuration not stated)	/	-4.8	-35.0	0.5	-5.6
CSc1nc(Sc2cccc(Cl)c2)c2ccccc2n1	/	58.5*	-32.9	8.2	-23.1
CCOC(=O)c1c(-c2ccccc2)csc1NC(=O)/C(C#N)=C/c1ccc(OC)c(OC)c1	-0.0327	-6.1	-26.6	4.9	1.6
O=C(Nc1ccc(F)cc1)Nc1ccc(NC(=O)c2ccccc2O)cc1	0.0234	/	/	/	/
COC(=O)c1cc2c(C(F)(F)F)nn(C)c2s1	-0.037	/	/	/	/
COc1cccc(/C=C2\C(=O)N(c3cccc(C)c3)C(=O)c3ccccc32)c1	1.09	11.6	-9.9	2.9	48.5*
O=C(COc1ccccc1)Nc1ccccc1Oc1ccccc1	0.244	61.7*	-16.9	1.7	1.9
C/C(=N\NC(=S)NC1CCCCC1)c1ccc(OC(F)F)cc1OC(F)F	0.256	65.9*	/	1.4	/
CCCNC(=O)NC(=O)COC(=O)c1ccc(S(=O)(=O)N(C)c2ccccc2OC)cc1	-1.05	-11.8	/	0.1	/
Cc1ccc(-n2c(SCC(=O)NCc3ccco3)nc3sc4c(c3c2=O)CC(C)(C)SC4)cc1	-0.171	15.8	-65.9	10.1*	24.9
CC(NC(=O)CCCCCN1C(=O)c2ccccc2C1=O)c1ccc2c(c1)CCCC2 (configuration not stated)	/	24.9	-103.4	9.1*	-6.6
O=C(CN1CCc2ccccc2C1)NC1CCCC1	0.406	5.3	/	-0.1	/
CCN(CC)S(=O)(=O)c1ccc(N2CCN(S(=O)(=O)c3ccc4c(c3)OCCO4)CC2)nc1	/	-12.5	-36.2	4.0	-2.2
C=CCNC(=S)/N=c1/ccccn1CCC	0.171	/	/	/	/
CC(C)NC(=S)N/N=C/c1ccc(C(C)(C)C)cc1	1.23	61.5*	/	2.7	/
CC(=O)c1cccc(NS(=O)(=O)c2ccc(N/C=C/C(=O)c3ccc(F)cc3)cc2)c1	0.0376	-3.3	-25.1	9.6*	6.6
COc1cc(C)c(Cl)cc1S(=O)(=O)NC1CC(C)(C)NC(C)(C)C1	0.495	-1.0	/	1.8	/
COC(=O)c1nn(-c2ccccc2)c(Cl)c1/C=N/O	-0.65	-4.4	/	1.0	/
Cc1ccc(S(=O)(=O)N2CC3CCCC2C3)cc1 (configuration not stated)	-0.548	/	/	/	/
O=C(Nc1nc2ccccc2s1)c1cnccn1	1.23	23.6	-23.3	2.9	-13.1
Cc1ccc(S(=O)(=O)Nc2ccccc2C(=O)Nc2nc(-c3ccc(F)cc3)cs2)cc1	0.721	73.9*	-30.0	8.2	-0.2
CCOC(=O)c1ccc2c(c1)C1C=CCC1C(C(=O)O)N2 (configuration not stated)	0.0135	21.9	-34.0	9.7*	-9.4
Cc1cccc(OCCNC(=O)c2cccc(Oc3ccc(C(F)(F)F)cc3[N+](=O)[O-])c2)c1	-0.137	16.0	-8.2	9.0*	2.2
CC(C)(C)c1cc(CN2CCN(CCO)CC2)cc(C(C)(C)C)c1O	/	-12.5	-14.6	0.9	31.9*
CN1CCN(CCCN2c3ccccc3Sc3ccc(Cl)cc32)CC1	0.00451	93.9*	-46.8	0.0	-4.0
COc1ccccc1NS(=O)(=O)c1cc(C(=O)NCCC(C)C)ccc1F	1.06	7.3	/	-0.4	/
